Tests used:
B2 bradykinin receptor [1] = target: T1, B2 bradykinin receptor (Cavia porcellus, UniProt O70526); assay: In vitro inhibitory activity towards bradykinin receptor B2 using [3H]BK (0.06 nM) as a radioligand in guinea pig ileum membrane preparation; format: cell membranes
T1 sequence (O70526 whole entry): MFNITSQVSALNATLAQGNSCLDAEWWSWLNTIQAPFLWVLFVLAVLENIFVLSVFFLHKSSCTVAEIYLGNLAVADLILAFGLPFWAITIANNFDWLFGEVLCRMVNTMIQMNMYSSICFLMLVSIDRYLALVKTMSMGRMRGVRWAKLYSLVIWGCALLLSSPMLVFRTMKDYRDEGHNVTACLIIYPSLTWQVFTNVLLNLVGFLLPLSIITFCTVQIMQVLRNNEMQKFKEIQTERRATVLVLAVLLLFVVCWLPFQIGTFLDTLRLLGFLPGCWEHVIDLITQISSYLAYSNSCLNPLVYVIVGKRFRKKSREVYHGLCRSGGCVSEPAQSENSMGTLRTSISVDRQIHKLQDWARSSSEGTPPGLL
Summary of the method: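 Ileal membranes from male Hartley guinea pigs, prepared in TES/1,10-phenanthroline pH 6.8 with 100000 g pellet. Membranes (0.2 mg protein/mL) incubated with [3H]BK and varying compound concentrations 60 min at room temperature in binding buffer with bacitracin, DTT, captopril, BSA. Filter harvest, scintillation counting; nonspecific with 1 μM BK. IC50 as mean of ≥3 determinations.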

B2 bradykinin receptor [2] = target: T2, B2 bradykinin receptor (Homo sapiens, UniProt P30411); assay: In vitro inhibitory activity towards human bradykinin receptor B2 expressed in CHO cells using [3H]BK (1.0 nM) as a radioligand; format: cell-based
T2 sequence (P30411 whole entry): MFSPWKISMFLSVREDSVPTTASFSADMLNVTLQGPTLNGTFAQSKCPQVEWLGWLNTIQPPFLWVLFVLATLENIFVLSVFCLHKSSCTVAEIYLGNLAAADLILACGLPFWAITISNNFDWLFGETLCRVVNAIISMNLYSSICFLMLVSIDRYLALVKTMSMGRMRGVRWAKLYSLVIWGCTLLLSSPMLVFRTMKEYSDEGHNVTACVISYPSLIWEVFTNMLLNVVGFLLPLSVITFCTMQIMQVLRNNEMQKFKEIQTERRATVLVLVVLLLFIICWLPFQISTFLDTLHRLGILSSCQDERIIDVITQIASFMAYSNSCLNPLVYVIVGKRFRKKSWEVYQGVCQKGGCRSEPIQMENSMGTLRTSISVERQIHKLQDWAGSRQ
Summary of the method: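 Stably transfected CHO (dhfr-) cells seeded at 3.0 × 10^4 cells/well, cultured 1 day, then incubated with test compounds for 2 h at 4 °C. Binding buffer was HEPES/N-methyl-D-glucamine pH 7.2 with bacitracin, enalaprilat and BSA. Cells solubilized in SDS/NaOH and counted by scintillation; nonspecific binding with 1 μM unlabeled BK. Run three times.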

Cavia porcellus [3] = assay: Compound was evaluated for percentage inhibition against BK-induced bronchoconstriction in anesthetized guinea pig, intravenously at a concentration of 1 mg/kg; format: functional; conditions: route intravenous
Summary of the method: (§1)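 Male Hartley guinea pigs (470-750 g), fasted overnight, pentobarbital 30 mg/kg ip, tracheal and jugular cannulation, ventilated 10 mL/kg at 60 breaths/min; alcuronium 0.5 mg/kg iv, propranolol 10 mg/kg sc. BK 5 μg/kg iv; compound in 5% citric acid iv 25 min later, BK repeated 5 min after drug. Peak insufflation pressure rise (Konzett-Rossler); % inhibition vs vehicle, n=3-4.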

Cavia porcellus [4] = assay: Compound was evaluated for percentage inhibition against BK-induced bronchoconstriction in anesthetized guinea pig, intravenously at a concentration of 10 mg/kg; format: functional; conditions: route intravenous; summary of the method: as §1

Row | IC50 (B2 bradykinin receptor [1]) [nM] | IC50 (B2 bradykinin receptor [2]) [nM] | Compound | inhibition in vivo at 1 mg/kg (Cavia porcellus [3]) [%] | inhibition in vivo at 10 mg/kg (Cavia porcellus [4]) [%]
1 | 1.8 | 3.2 | CNC(=O)c1ccc(/C=C/C(=O)NCC(=O)N(C)c2ccc(Cl)c(COc3cccc4c(N(C)C)cc(C)nc34)c2Cl)cc1 |  | 
2 | 2.9 | 2.1 | Cc1cc(N(C)C)c2cccc(OCc3c(Cl)ccc(N(C)C(=O)CNC(=O)/C=C/c4ccc(C(=O)N(C)C)cc4)c3Cl)c2n1 |  | 
3 | 3.7 | 0.28 | CNC(=O)c1ccc(/C=C/C(=O)NCC(=O)N(C)c2ccc(Cl)c(COc3cccc4c(-n5ccnc5)cc(C)nc34)c2Cl)cc1 |  | 
4 | 2.7 | 0.17 | CNC(=O)c1ccc(/C=C/C(=O)NCC(=O)N(C)c2ccc(Cl)c(COc3cccc4c(-n5cccn5)cc(C)nc34)c2Cl)cc1 |  | 
5 | 3 | 0.26 | Cc1cc(-n2ccnc2)c2cccc(OCc3c(Cl)ccc(-n4cccc4CNC(=O)/C=C/c4ccc(C(=O)N(C)C)cc4)c3Cl)c2n1 | 46 | 
6 | 4.4 | 0.23 | CNC(=O)c1ccc(/C=C/C(=O)NCC(=O)N(C)c2ccc(Cl)c(COc3cccc4c(-n5cncn5)cc(C)nc34)c2Cl)cc1 |  | 
7 | 4.3 | 0.35 | Cc1cc(-n2ccnc2)c2cccc(OCc3c(Cl)ccc(N(C)C(=O)CNC(=O)/C=C/c4ccc(C(=O)N(C)C)cc4)c3Cl)c2n1 |  | 
8 | 9.1 | 0.28 | Cc1cc(-n2ccnn2)c2cccc(OCc3c(Cl)ccc(N(C)C(=O)CNC(=O)/C=C/c4ccc(C(=O)N(C)C)cc4)c3Cl)c2n1 |  | 
9 | 6.6 | 0.23 | Cc1cc(-n2ccnc2)c2cccc(OCc3c(Cl)ccc(N(C)C(=O)CNC(=O)Nc4cccc(C(=O)Nc5ccncc5)c4)c3Cl)c2n1 |  | 56.8
10 | 6 | 0.43 | Cc1cc(-n2ccnc2)c2cccc(OCc3c(Cl)ccc(-n4cccc4CNC(=O)/C=C/c4ccc(C(=O)NCc5ccccn5)cc4)c3Cl)c2n1 |  | 
11 | 3.3 | 0.18 | Cc1cc(-n2cccn2)c2cccc(OCc3c(Cl)ccc(N(C)C(=O)CNC(=O)/C=C/c4ccc(C(=O)N(C)C)cc4)c3Cl)c2n1 |  | 
12 | 17 | 0.42 | Cc1cc(-n2ccnc2)c2cccc(OCc3c(Cl)ccc(N(C)C(=O)CNC(=O)/C=C/c4ccc(C(=O)Nc5ccncc5)cc4)c3Cl)c2n1 |  | 
13 | 3.1 | 1 | CNC(=O)c1ccc(/C=C/C(=O)NCC(=O)N(C)c2ccc(C)c(COc3cccc4c(-c5ccccc5)cc(C)nc34)c2C)cc1 |  | 
14 |  |  | N=C(N)NCCC[C@@H](N)C(=O)N[C@@H](CCCNC(=N)N)C(=O)N1CCC[C@H]1C(=O)N1C[C@H](O)C[C@H]1C(=O)NCC(=O)N[C@@H](Cc1cccs1)C(=O)N[C@@H](CO)C(=O)N1Cc2ccccc2C[C@@H]1C(=O)N1[C@H](C(=O)N[C@@H](CCCNC(=N)N)C(=O)O)C[C@@H]2CCCC[C@@H]21 [ICATIBANT] | 63.4 | 

From ChEMBL document CHEMBL1149113 (J Med Chem, 2004)
